ChEMBL document CHEMBL4028864 (J Med Chem, 2017)
Calls of active or inactive are those of the source. The rule behind the calls is not given here.

Tests used:
[1] = Clearance in Wistar rat at 1 mg/kg, iv by LC-MS/MS analysis; format: ADME, organism-based; details: in vivo
In short: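 Wistar rats given a single 1 mg/kg iv dose. Plasma concentration–time profiles were plotted as mean ± SEM and sampled through 24 h postdose. Values were taken from the iv profile.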

Histone deacetylase 8 = Histone deacetylase 8 (Homo sapiens, UniProt Q9BY41); assay: Inhibition of C-terminal His tagged human recombinant HDAC8 (1 to 377 residues) expressed in Baculovirus infected insect cells in presence of ATP
In short: (§1)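 HDAC enzyme inhibition was run by a contract laboratory.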

TAMH = assay: cells; format: ADME, cell-based; details: Mus musculus, 24 h
[2] = biological target: T1, Protein deacetylase HDAC6 (Homo sapiens, UniProt Q9UBN7); assay: Inhibition of N-terminal GST tagged human HDAC6 (1 to 1215 residues) expressed in baculovirus infected insect cells using RHKKAc as substrate in presence of ATP
T1 sequence (Q9UBN7 whole entry): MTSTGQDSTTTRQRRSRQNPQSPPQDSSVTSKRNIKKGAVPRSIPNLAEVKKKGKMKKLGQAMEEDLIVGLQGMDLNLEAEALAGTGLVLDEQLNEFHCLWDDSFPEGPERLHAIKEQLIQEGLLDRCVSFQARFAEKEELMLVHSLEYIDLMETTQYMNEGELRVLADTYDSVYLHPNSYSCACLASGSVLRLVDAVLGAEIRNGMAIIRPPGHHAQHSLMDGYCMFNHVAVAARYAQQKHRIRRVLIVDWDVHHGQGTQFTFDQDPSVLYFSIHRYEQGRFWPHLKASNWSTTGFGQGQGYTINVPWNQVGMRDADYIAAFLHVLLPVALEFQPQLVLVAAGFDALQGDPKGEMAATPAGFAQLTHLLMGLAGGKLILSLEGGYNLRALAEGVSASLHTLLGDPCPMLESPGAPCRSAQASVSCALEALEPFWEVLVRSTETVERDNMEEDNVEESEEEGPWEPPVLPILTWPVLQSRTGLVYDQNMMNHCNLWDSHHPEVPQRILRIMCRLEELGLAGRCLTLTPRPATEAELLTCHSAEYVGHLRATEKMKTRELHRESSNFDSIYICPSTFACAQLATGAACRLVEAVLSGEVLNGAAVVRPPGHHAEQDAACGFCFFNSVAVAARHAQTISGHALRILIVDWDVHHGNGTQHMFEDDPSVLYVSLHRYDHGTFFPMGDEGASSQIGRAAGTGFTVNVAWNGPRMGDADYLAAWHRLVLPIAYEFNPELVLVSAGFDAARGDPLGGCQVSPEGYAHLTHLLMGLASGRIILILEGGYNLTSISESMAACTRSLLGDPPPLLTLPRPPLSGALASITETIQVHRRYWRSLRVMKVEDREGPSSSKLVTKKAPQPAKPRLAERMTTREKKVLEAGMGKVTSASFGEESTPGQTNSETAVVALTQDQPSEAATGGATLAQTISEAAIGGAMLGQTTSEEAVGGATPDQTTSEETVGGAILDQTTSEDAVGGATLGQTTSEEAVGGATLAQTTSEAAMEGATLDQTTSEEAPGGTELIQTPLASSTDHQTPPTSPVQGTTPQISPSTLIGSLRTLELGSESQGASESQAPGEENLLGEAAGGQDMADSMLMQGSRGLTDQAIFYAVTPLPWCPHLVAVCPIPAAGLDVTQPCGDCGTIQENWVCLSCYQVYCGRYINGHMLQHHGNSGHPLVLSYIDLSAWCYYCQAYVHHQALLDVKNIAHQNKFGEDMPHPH

[3] = biological target: Tyrosine-protein kinase JAK2 (Homo sapiens, UniProt O60674); assay: Inhibition of human JAK2 using poly[Glu:Tyr] as substrate in presence of [gamma-33P]-ATP
[4] = biological target: T2, Non-receptor tyrosine-protein kinase TYK2 (Homo sapiens, UniProt P29597); assay: Inhibition of human TYK2 using KKSRGDYMTMQIG as substrate in presence of [gamma-33P]-ATP
In short: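 Kinase inhibition was tested by radiometric "Hotspot" profiling at a contract laboratory with 10 μM ATP.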

[5] = biological target: T2, Non-receptor tyrosine-protein kinase TYK2; assay: Inhibition of wild type human TYK2 (V877 to C1187 residues) expressed in mammalian cells assessed as residual activity at 1 uM by KINOMEscan assay relative to control; format: cell-based
Histone deacetylase 2 = Histone deacetylase 2 (Homo sapiens, UniProt Q92769); assay: Inhibition of C-terminal GST tagged human recombinant HDAC2 (1 to 488 residues) expressed in Baculovirus infected insect cells in presence of ATP; in short: as §1
MOLM-14 = assay: cells; format: functional, cell-based; details: Homo sapiens, MOLM-14, 48 h
cells = format: functional, cell-based; details: Homo sapiens, KHYG, 48 h
[6] = biological target: Protein deacetylase HDAC6 (Homo sapiens) (UniProt Q9UBN7); assay: Inhibition of HDAC6 in human MOLM14 cells assessed as increase in acetylated tubulin level up to 3 uM after 16 hrs by immunoblotting analysis; format: cell-based
In short: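 KMS-12-BM and MOLM-14 cells were treated for 16 h and then lysed. Acetylated tubulin was detected by immunoblotting, and membranes were reprobed for total tubulin as loading control.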

T2 sequence (P29597 whole entry): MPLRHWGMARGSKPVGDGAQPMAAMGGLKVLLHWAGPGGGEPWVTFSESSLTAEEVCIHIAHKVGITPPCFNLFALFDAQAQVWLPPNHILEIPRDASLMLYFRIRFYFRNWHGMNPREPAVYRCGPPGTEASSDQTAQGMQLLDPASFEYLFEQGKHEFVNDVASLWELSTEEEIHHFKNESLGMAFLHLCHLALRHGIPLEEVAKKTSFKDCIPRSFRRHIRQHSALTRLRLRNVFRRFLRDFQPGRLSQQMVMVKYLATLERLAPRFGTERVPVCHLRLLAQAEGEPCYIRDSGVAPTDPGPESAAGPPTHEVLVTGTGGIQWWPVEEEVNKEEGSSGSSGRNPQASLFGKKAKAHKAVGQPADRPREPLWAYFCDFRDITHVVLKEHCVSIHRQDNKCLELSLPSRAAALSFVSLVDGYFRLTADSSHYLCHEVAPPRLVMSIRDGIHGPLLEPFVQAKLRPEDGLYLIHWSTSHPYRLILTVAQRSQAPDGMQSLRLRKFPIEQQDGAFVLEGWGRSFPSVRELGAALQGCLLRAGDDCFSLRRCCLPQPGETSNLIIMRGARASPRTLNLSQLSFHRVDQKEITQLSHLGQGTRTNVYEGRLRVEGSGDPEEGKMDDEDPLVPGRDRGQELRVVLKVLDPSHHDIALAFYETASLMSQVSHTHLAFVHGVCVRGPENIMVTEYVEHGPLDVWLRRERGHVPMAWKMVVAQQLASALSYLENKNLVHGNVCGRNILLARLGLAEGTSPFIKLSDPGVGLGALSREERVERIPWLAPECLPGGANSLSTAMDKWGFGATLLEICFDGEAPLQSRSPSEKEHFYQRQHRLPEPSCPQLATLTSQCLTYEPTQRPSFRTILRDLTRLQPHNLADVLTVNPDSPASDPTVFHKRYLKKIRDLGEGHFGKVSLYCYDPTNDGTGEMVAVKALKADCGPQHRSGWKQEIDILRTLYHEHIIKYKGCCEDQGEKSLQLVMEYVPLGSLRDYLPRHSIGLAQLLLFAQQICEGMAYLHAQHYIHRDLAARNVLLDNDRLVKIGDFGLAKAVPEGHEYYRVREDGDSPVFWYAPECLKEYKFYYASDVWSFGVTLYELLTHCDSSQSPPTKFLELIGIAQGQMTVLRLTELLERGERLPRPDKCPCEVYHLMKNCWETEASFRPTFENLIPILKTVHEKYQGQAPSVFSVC
Histone deacetylase 2, sequence (Q92769 whole entry, the tested form may be a part): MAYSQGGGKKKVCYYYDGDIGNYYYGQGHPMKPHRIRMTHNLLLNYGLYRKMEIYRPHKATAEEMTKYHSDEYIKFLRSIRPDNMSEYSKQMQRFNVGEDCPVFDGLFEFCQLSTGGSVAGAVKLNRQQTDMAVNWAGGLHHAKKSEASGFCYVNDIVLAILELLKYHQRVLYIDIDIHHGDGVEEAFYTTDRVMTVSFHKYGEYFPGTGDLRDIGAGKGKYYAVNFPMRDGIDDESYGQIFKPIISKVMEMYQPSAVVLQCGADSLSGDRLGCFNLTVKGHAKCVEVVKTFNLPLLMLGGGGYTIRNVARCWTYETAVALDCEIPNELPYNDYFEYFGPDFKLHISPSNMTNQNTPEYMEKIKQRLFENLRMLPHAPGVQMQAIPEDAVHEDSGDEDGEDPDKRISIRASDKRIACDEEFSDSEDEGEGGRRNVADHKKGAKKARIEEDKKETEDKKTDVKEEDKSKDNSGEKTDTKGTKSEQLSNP
Tyrosine-protein kinase JAK2, sequence (O60674 whole entry): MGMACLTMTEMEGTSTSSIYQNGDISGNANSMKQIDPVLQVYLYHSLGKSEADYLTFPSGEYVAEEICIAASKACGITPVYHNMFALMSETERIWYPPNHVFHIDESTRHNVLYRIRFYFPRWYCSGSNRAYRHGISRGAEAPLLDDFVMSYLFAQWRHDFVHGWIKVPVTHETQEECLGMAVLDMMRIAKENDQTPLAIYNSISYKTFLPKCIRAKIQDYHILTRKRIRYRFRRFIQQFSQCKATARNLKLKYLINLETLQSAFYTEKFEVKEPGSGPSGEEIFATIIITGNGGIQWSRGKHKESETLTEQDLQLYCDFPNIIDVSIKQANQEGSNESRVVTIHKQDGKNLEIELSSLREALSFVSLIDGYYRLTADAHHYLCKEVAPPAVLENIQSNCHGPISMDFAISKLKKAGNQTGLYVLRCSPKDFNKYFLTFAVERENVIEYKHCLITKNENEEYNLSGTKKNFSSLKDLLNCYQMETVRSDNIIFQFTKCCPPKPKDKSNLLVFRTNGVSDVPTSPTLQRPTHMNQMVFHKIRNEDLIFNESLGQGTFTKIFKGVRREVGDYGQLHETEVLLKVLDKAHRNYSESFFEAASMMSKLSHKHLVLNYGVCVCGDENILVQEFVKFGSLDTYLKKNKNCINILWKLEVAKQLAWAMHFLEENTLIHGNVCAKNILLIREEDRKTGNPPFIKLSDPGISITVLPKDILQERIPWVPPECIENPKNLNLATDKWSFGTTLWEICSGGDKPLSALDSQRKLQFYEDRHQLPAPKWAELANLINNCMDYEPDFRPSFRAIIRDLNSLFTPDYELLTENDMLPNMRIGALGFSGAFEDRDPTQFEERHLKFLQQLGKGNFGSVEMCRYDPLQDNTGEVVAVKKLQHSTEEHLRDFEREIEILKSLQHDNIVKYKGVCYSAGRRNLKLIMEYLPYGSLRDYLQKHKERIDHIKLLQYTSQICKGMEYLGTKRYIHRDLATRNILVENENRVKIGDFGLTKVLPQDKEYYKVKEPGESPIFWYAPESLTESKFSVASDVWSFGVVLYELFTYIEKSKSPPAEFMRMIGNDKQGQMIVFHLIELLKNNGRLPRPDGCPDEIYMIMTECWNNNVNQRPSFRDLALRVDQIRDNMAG
Histone deacetylase 8, sequence (Q9BY41 whole entry, the tested form may be a part): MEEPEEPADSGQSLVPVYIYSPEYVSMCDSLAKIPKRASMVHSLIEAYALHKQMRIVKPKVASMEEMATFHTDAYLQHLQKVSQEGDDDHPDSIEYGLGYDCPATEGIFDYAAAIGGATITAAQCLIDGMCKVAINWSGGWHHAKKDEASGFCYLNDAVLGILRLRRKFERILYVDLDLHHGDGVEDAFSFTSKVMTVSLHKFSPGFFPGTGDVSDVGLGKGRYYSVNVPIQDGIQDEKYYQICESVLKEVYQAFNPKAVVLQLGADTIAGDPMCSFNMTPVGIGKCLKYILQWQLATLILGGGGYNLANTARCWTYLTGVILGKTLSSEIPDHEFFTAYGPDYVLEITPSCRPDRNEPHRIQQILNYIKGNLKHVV

- clearance [1]: 95.1 mL/min/kg
- IC50 (Histone deacetylase 8): 469 nM
- IC50 (TAMH): 4630 nM
- IC50 [2]: 1.4 nM
- IC50 [3]: 75 nM
- IC50 [4]: 188 nM
- Activity [5]: 3.3%
- IC50 (Histone deacetylase 2): 5.8 nM
- IC50 (MOLM-14): 740 nM
- IC50 (cells): 570 nM
- inhibition [6]: Active
SMILES: O=C(CCCCCCn1cc(-c2ncnc3[nH]ccc23)cn1)NO
